Results gathered from unrelated publications.
Protocols differ between the studies behind these lines.
Target: Phosphatidylinositol 4,5-bisphosphate 3-kinase catalytic subunit beta isoform (PIK3CB, Homo sapiens, UniProt P42338)

SMILES | observed | method | concentration | remaining binding [%]
C[C@H]1CCN(c2nccc(-c3cnn4ncccc34)n2)C1 | binding |  | 1 µM | 65
COc1cc(-c2cn(C3CCc4ccccc4N(CC(F)(F)F)C3=O)nn2)ccc1-n1ccc(C)n1 (stereo not drawn) | cell-free assay | competition with immobilised ligand | 1 µM | 100
C[C@@H](c1ccc(-n2cnc3c(N)ncnc32)cc1)N1CCc2nn(C)c(Cc3ccccc3)c2C1=O | binding | competition with immobilised ligand | 0.1 µM | 99
CNC(=O)[C@@H]1CC[C@@H](n2c(-c3ccc4cnccc4c3)nc3ccc(C(=O)NCc4cccc(C(N)=O)c4)cc32)C1 | binding | competition with immobilised ligand | 1 µM | 100
O=C(c1ccc(Nc2ncc(Cl)c(-c3ccc(Cl)s3)n2)cc1)N1CCC(N2CCCC2)CC1 | binding | competition with immobilised ligand | 1 µM | 100
CCC(=N\O)/C(C)=C/c1ccc(F)cc1 | cell-free assay | competition with immobilised ligand | 1 µM | 99
CN(CCCC(F)(F)F)c1nccc(-c2cnn3ncccc23)n1 | binding |  | 1 µM | 100
CS(=O)(=O)c1cc(C2(NC(=O)c3cncc4c3cnn4-c3ccc(F)cc3)CC2)ccn1 | cell-free assay | competition with immobilised ligand | 1 µM | 100
COc1ccnn2ncc(-c3ccnc(N(C)C)n3)c12 | binding |  | 1 µM | 75
O=C(Nc1c[nH]nc1C(=O)NC1CCNCC1)c1cc(F)cc(F)c1 | binding | competition with immobilised ligand | 1 µM | 100
N[C@H]1CCN(c2nccc(-c3cnn4ncccc34)n2)C1 | binding |  | 1 µM | 100
COc1ccc2c(O[C@@H]3C[C@H]4C(=O)N[C@]5(C(=O)O)CC5/C=C\CCCCC[C@H](NC(=O)OC5CCCC5)C(=O)N4C3)cc(-c3csc(NC(=O)C(C)C)n3)nc2c1C (stereo partly drawn) | cell-free assay | competition with immobilised ligand | 1 µM | 62
Cc1cnn2ncc(-c3ccnc(N(C)C)n3)c2c1 | binding |  | 1 µM | 74
Cc1cc(NC(=O)c2cccc(S(F)(F)(F)(F)F)c2)cc(-n2ccn3nc(-c4cccnc4)cc23)c1 | cell-free assay | competition with immobilised ligand | 1 µM | 100
O=C(NCCCN1CCOCC1)c1ccc(Nc2nccc(-c3cc4ccccc4s3)n2)cc1 | binding | competition with immobilised ligand | 1 µM | 100
Nc1ncc2c(n1)-c1c([nH]c3ccc(C#CC4CC4)cc13)CCCC2 | binding | competition with immobilised ligand | 1 µM | 100
CN(c1nccc(-c2cnn3ncccc23)n1)C1CC1 | binding |  | 1 µM | 100
FC(F)(F)Oc1cccc(-c2cnc3ccc(-c4ccncc4)nn23)c1 | cell-free assay | competition with immobilised ligand | 5 µM | 48
Cc1cnc(Nc2ccc(C(=O)N3CCC(N4CCCC4)CC3)cc2)nc1-c1cc2ccccc2s1 | binding | competition with immobilised ligand | 1 µM | 99
O=c1nc(-c2ccccn2)sc2ccccc12 | cell-free assay | competition with immobilised ligand | 1 µM | 100
COc1ncc2cc3ccccc3nc2c1C#N | cell-free assay | competition with immobilised ligand | 5 µM | 100
